Test results: ChEMBL document CHEMBL1143719, “Design, synthesis, and anticonvulsant activity of some sulfamides” (Bioorg Med Chem, 2007)
Active and inactive are the calls of the source. No cut-off for these calls is given here.

Assays:
Mus musculus [1] = assay: Neurotoxicity in Albino mouse at 100 mg/kg, ip after 0.5 hrs by RotoRod test; type: toxicity, organism-based; design: dose 100 mg/kg, route intraperitoneal; conditions: in vivo
Procedure, shortened: (§1)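 RotoRod neurotoxicity screen in mice dosed ip at 30, 100 and 300 mg/kg, in vehicle of 30% PEG 400 and 10% water (0.01 mL/g). Three animals per dose, tested 0.5 and 4 h after administration. Affected animals were scored per group.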

Mus musculus [2] = assay: Neurotoxicity in Albino mouse at 30 mg/kg, ip after 4 hrs by RotoRod test; type: toxicity, organism-based; design: dose 30 mg/kg, route intraperitoneal; conditions: in vivo; procedure, shortened: as §1
Mus musculus [3] = assay: Neurotoxicity in Albino mouse at 30 mg/kg, ip after 0.5 hrs by RotoRod test; type: toxicity, organism-based; design: dose 30 mg/kg, route intraperitoneal; conditions: in vivo; procedure, shortened: as §1
Mus musculus [4] = assay: Anticonvulsant activity in Albino mouse at 30 mg/kg, ip after 4 hrs by MES assay; type: functional, organism-based; design: dose 30 mg/kg
Procedure, shortened: (§2)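 Mice given compound ip at 30, 100 and 300 mg/kg in 30% polyethylene glycol 400 and 10% water, 0.01 mL/g body weight. Three animals per dose. Maximal electroshock (MES) or pentylenetetrazol (PTZ) seizure tests were run 0.5 and 4 h after dosing, and animals protected were counted.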

Mus musculus [5] = assay: Anticonvulsant activity in Albino mouse at 100 mg/kg, ip after 0.5 hrs by PTZ assay; type: functional, organism-based; design: dose 100 mg/kg; procedure, shortened: as §2
Mus musculus [6] = assay: Anticonvulsant activity in Albino mouse at 30 mg/kg, ip after 4 hrs by PTZ assay; type: functional, organism-based; design: dose 30 mg/kg; procedure, shortened: as §2
[7] = (§3) Neurotoxicity in intraperitoneally dosed Albino mouse by RotoRod test; type: toxicity, organism-based; conditions: Albino, in vivo, ip
Procedure, shortened: (§4)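 Median neurotoxic dose in albino mice given compound ip in 30% PEG 400 and 10% water, at the time of peak effect. Six animals per dose were tested on RotoRod and the percentage showing minimal neurotoxicity was recorded. Where TD50 could not be completed, the highest dose tested is reported.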

Mus musculus [8] = assay: as §3; type: toxicity, organism-based; conditions: in vivo, ip; procedure, shortened: as §4
Mus musculus [9] = assay: Anticonvulsant activity in Albino mouse at 100 mg/kg, ip after 4 hrs by MES assay; type: functional, organism-based; design: dose 100 mg/kg; procedure, shortened: as §2
Mus musculus [10] = assay: Anticonvulsant activity in intraperitoneally dosed Albino mouse at 481 umol/kg by PTZ assay; type: functional, organism-based
Procedure, shortened: (§5)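 Phase II PTZ test in albino mice dosed ip (30% PEG 400 and 10% water), at the predetermined time of peak effect, in groups of six animals.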

Mus musculus [11] = assay: Anticonvulsant activity assessed as time of peak effect in intraperitoneally dosed Albino mouse by MES assay; type: functional
Procedure, shortened: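 Phase II quantification in albino mice (ip; 30% PEG 400 and 10% water vehicle). Time of peak effect was determined first. Groups of six mice then received different doses at that time. MES ED50 is the dose protecting 50% of animals, in µmol/kg.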

Mus musculus [12] = assay: Neurotoxicity in Albino mouse at 100 mg/kg, ip after 4 hrs by RotoRod test; type: toxicity, organism-based; design: dose 100 mg/kg, route intraperitoneal; conditions: in vivo; procedure, shortened: as §1
Mus musculus [13] = assay: Anticonvulsant activity in Albino mouse at 30 mg/kg, ip after 0.5 hrs by PTZ assay; type: functional, organism-based; design: dose 30 mg/kg; procedure, shortened: as §2
Mus musculus [14] = assay: Neurotoxicity in intraperitoneally dosed Albino mouse at 481 umol/kg by RotoRod test; type: toxicity, organism-based; conditions: in vivo, ip; procedure, shortened: as §4
Mus musculus [15] = species: Mus musculus; assay: Protective index, ratio of TD50 against Albino mouse to ED50 for Albino mouse; type: functional
Mus musculus [16] = assay: Anticonvulsant activity in Albino mouse at 100 mg/kg, ip after 4 hrs by PTZ assay; type: functional, organism-based; design: dose 100 mg/kg; procedure, shortened: as §2
Mus musculus [17] = assay: Anticonvulsant activity in Albino mouse at 30 mg/kg, ip after 0.5 hrs by MES assay; type: functional, organism-based; design: dose 30 mg/kg; procedure, shortened: as §2
Mus musculus [18] = assay: Neurotoxicity in Albino mouse at 300 mg/kg, ip after 4 hrs by RotoRod test; type: toxicity, organism-based; design: dose 300 mg/kg, route intraperitoneal; conditions: in vivo; procedure, shortened: as §1
Mus musculus [19] = assay: Anticonvulsant activity in Albino mouse at 300 mg/kg, ip after 4 hrs by MES assay; type: functional, organism-based; design: dose 300 mg/kg; procedure, shortened: as §2
Mus musculus [20] = assay: Anticonvulsant activity in Albino mouse at 300 mg/kg, ip after 4 hrs by PTZ assay; type: functional, organism-based; design: dose 300 mg/kg; procedure, shortened: as §2
Mus musculus [21] = assay: Neurotoxicity in Albino mouse at 300 mg/kg, ip after 0.5 hrs by RotoRod test; type: toxicity, organism-based; design: dose 300 mg/kg, route intraperitoneal; conditions: in vivo; procedure, shortened: as §1
Mus musculus [22] = assay: Anticonvulsant activity in intraperitoneally dosed Albino mouse by MES assay; type: functional; conditions: ip
Mus musculus [23] = assay: Anticonvulsant activity in Albino mouse at 100 mg/kg, ip after 0.5 hrs by MES assay; type: functional, organism-based; design: dose 100 mg/kg; procedure, shortened: as §2
Mus musculus [24] = assay: Anticonvulsant activity in intraperitoneally dosed Albino mouse at 1613 umol/kg by PTZ assay; type: functional, organism-based; procedure, shortened: as §5
Mus musculus [25] = assay: Anticonvulsant activity in Albino mouse at 300 mg/kg, ip after 0.5 hrs by PTZ assay; type: functional, organism-based; design: dose 300 mg/kg; procedure, shortened: as §2
Mus musculus [26] = assay: Neurotoxic time of peak effect in intraperitoneally dosed Albino mouse by RotoRod test; type: ADME, organism-based; conditions: in vivo, ip; procedure, shortened: as §4
Mus musculus [27] = assay: Anticonvulsant activity in Albino mouse at 300 mg/kg, ip after 0.5 hrs by MES assay; type: functional, organism-based; design: dose 300 mg/kg; procedure, shortened: as §2

Structure (SMILES)	Activity (Mus musculus [1])	Activity (Mus musculus [2])	Activity (Mus musculus [3])	Activity (Mus musculus [4])	Activity (Mus musculus [5])	Activity (Mus musculus [6])	Activity (Mus musculus [9])	Activity (Mus musculus [12])	Activity (Mus musculus [13])	Activity (Mus musculus [16])	Activity (Mus musculus [17])	Activity (Mus musculus [18])	Activity (Mus musculus [19])	Activity (Mus musculus [20])	Activity (Mus musculus [21])	Activity (Mus musculus [23])	Activity (Mus musculus [25])	Activity (Mus musculus [27])	also measured
CCCCNS(=O)(=O)NCCCC [BUTYL(BUTYLSULFAMOYL)AMINE]	Non-toxic	Non-toxic	Non-toxic	inactive	inactive	inactive	inactive	Non-toxic	inactive	inactive	–	–	–	–	–	–	–	–	TD50 [7]: > 481 µmol/kg; Activity (Mus musculus [8]): 0%; Activity (Mus musculus [10]): inactive; Activity (Mus musculus [11]): 2 h; Activity (Mus musculus [14]): 0%; PI (Mus musculus [15]): >1.6
CCCN(CCC)S(N)(=O)=O	Toxic	Toxic	Toxic	inactive	–	inactive	–	Toxic	inactive	–	inactive	–	–	–	–	–	–	–	–
NS(=O)(=O)NCc1ccccc1	Non-toxic	Non-toxic	Non-toxic	–	inactive	inactive	–	Non-toxic	inactive	inactive	–	Non-toxic	Active	inactive	Non-toxic	Active	inactive	Active	TD50 [7]: 1420 µmol/kg; Activity (Mus musculus [11]): 0.5 h; ED50 (Mus musculus [22]): 239 µmol/kg; Activity (Mus musculus [24]): inactive; PI (Mus musculus [15]): 5.9; Activity (Mus musculus [26]): 0.5 h
CCCN(CCC)S(=O)(=O)NC(=O)OC(C)(C)C	Non-toxic	Non-toxic	Non-toxic	inactive	inactive	inactive	inactive	Non-toxic	inactive	inactive	inactive	Non-toxic	inactive	inactive	Non-toxic	inactive	inactive	–	–
CCCNS(=O)(=O)NCCC	Non-toxic	Non-toxic	Non-toxic	inactive	–	–	inactive	Non-toxic	inactive	inactive	inactive	Non-toxic	inactive	inactive	–	inactive	Active	Active	–
O=S(=O)(N1CCOCC1)N1CCOCC1	Non-toxic	Non-toxic	Non-toxic	inactive	inactive	inactive	inactive	Non-toxic	inactive	inactive	inactive	–	–	–	–	inactive	–	–	–
CC(C)(C)OC(=O)NS(=O)(=O)NCc1ccccc1	Non-toxic	Non-toxic	Non-toxic	inactive	inactive	inactive	inactive	Non-toxic	inactive	inactive	inactive	Non-toxic	inactive	inactive	Non-toxic	inactive	inactive	inactive	–
CCCCN(CCCC)S(N)(=O)=O	Non-toxic	Non-toxic	Non-toxic	inactive	–	inactive	inactive	Non-toxic	inactive	inactive	inactive	Toxic	–	–	Toxic	–	–	–	–
O=S(=O)(NC1CC1)NC1CC1	Non-toxic	Non-toxic	Non-toxic	inactive	inactive	inactive	inactive	Non-toxic	inactive	inactive	inactive	Non-toxic	inactive	inactive	Non-toxic	inactive	inactive	inactive	–
CCCCN(CCCC)S(=O)(=O)N(CCCC)CCCC	Non-toxic	Non-toxic	Non-toxic	inactive	inactive	–	inactive	Non-toxic	inactive	inactive	inactive	Non-toxic	inactive	inactive	Non-toxic	inactive	inactive	inactive	–
CCCCN(CCCC)S(=O)(=O)NC(=O)OC(C)(C)C	Non-toxic	Non-toxic	Non-toxic	–	inactive	inactive	inactive	Non-toxic	inactive	inactive	inactive	Non-toxic	–	inactive	Non-toxic	–	inactive	–	–
CCCCNS(N)(=O)=O	–	Non-toxic	Non-toxic	–	inactive	inactive	–	Non-toxic	inactive	inactive	inactive	–	–	–	Toxic	inactive	–	–	–
CCCCNS(=O)(=O)NC(=O)OC(C)(C)C	Non-toxic	Non-toxic	Non-toxic	inactive	inactive	inactive	–	Non-toxic	inactive	inactive	–	Non-toxic	–	inactive	Non-toxic	Active	inactive	Active	–
CCCN(CCC)S(=O)(=O)N(CCC)CCC	Non-toxic	Non-toxic	Non-toxic	inactive	inactive	inactive	inactive	Non-toxic	inactive	inactive	inactive	Non-toxic	inactive	inactive	Non-toxic	inactive	inactive	inactive	–
